# Screens: PubChem BioAssay, several laboratories
# In the library only some 2.5% were active in any assay of this set; here they are far more common.
# PfGluPho inh: PfG6PD (Plasmodium falciparum) enzyme inhibition; PfGluPho enzyme, NADPH resazurin-diaphorase fluorescence; inhibition, % at 20 µM; 0.78% of 350,000 active; AID 504690;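 active = inhibition reaching at least a set limit at 20 µM in the primary screen, cut at about 59% in these data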;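 also: 0% = DMSO wells with substrate and 100% = DMSO wells lacking glucose-6-phosphate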
# TbHK1 inh: blocks Trypanosoma brucei hexokinase 1 activity; recombinant TbHK1, G6PDH-coupled NADH A340; 0.11% of 220,000 active; inhibition, % at 10 µM; AID 1430;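 active = inhibition of 50% or more in the single-dose primary screen; inactive = inhibition below 50%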
# EP2 mod: modulates human prostaglandin E2 receptor EP2 signaling; EP2-expressing cells, cAMP HTRF FRET, PGE2 co-stimulation; 0.83% of 260,000 active; induction, % at 25 µM; P43116;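 active = compounds whose cAMP rise, as percent of the full-agonist control response, exceeds 60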;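 also: rat C6 glioma line stably carrying human EP2 under a CMV promoter; the protocol text gives 20 µM as final concentration; 100% = response of wells given 1 µM PGE2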
# HKDC1 inh: HKDC1 (human) hexokinase inhibition | Q2TB90 | recombinant HKDC1, G6PDH/diaphorase resazurin coupled fluorescence | inhibition, % at 20 µM | 0.16% of 340,000 active | AID 493160;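 active = inhibition above about 35% when tested at 20 µM, limit read from the data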;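 also: plate controls were DMSO wells with enzyme for no effect and DMSO wells lacking enzyme for full effect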
# Target sequence (Q2TB90 whole entry, looked up): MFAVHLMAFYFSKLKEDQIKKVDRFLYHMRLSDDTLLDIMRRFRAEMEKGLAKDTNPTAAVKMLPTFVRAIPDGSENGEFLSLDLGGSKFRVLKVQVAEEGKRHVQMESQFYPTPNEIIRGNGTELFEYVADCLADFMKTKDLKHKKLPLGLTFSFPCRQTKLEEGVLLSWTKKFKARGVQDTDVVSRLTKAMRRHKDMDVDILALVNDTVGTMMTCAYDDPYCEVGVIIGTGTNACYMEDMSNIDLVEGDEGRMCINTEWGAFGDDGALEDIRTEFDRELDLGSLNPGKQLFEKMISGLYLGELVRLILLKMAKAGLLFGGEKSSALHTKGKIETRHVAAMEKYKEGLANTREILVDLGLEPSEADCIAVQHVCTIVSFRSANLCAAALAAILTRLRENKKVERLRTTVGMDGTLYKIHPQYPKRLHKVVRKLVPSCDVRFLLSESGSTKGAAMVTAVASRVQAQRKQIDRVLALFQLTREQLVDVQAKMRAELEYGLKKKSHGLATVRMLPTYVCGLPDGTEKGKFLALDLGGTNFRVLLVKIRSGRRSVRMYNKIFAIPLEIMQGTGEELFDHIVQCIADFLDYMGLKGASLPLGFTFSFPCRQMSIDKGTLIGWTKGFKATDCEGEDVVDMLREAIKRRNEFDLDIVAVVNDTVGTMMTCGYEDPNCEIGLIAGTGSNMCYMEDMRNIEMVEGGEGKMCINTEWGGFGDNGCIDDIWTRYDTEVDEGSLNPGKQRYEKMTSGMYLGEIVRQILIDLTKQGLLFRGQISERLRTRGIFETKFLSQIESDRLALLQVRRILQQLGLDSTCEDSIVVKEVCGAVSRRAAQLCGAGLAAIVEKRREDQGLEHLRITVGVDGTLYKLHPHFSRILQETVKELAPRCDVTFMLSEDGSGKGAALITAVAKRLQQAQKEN
#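 Test system: recombinant HKDC1 (HK5) hexokinase enzyme, produced in-house; Amount: enzyme 5 µg/mL final; Buffer or medium: Tris pH 8.0 buffer with MgCl2, Tween-20, BSA, BME; Reagent: glucose and ATP substrates; Doses: 20 µM test compound, 1% DMSO; Incubation: 90 min reaction incubation at room temperature, dark; Detection: resorufin fluorescence at 613 nm.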
# EP2 antag: blocks the human prostaglandin E2 receptor EP2. 0.52% of 260,000 active. C6 glioma cells expressing human EP2, cAMP TR-FRET; cells stimulated with saturating PGE2. inhibition, % at 25 µM;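 active = percent inhibition above 40 after rounding to a whole number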;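 also: rat C6 glioma host cells with rolipram phosphodiesterase inhibitor present; the protocol text gives 20 µM as final concentration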
# PHOSPHO1 inh: blocks human PHOSPHO1 phosphatase activity; Q8TCT1; recombinant PHOSPHO1, absorbance phosphatase assay; inhibition, % at 13.3 µM; 1.1% of 290,000 active; AID 1565; in the data active = inhibition above about 60%
# Numbers without * were called inactive; nt = no result shown.
SMILES,PfGluPho inh,TbHK1 inh,EP2 mod,HKDC1 inh,EP2 antag,PHOSPHO1 inh
COc1ccc(OC)c(CCNC(=O)Cn2nc(C)c3c(C)n(-c4ccc(C)cc4)nc3c2=O)c1,-8.9,nt,nt,1.9,nt,37.5
Cn1c(CCN2CCOCC2)nc2cc(NC(=O)c3cccs3)ccc21,-6.5,-2.1,-21.4,-3.6,10.7,64.3*
Cn1ncc2c(Nc3ccccc3)ncnc21,nt,nt,3.5,nt,16.7,nt
COC(=O)CSc1nc(SC)nc2c1sc1nc(-c3ccco3)c3c(c12)CC(C)(C)OC3,-3.5,nt,nt,-7.5,nt,nt
O=C(NN1C(=O)/C(=C/C=C/c2ccco2)SC1=S)c1ccccc1O,-10.1,62.6*,-16.6,18.8,24.8,85.9*
Cc1ccc(N2C(=S)N=C(Nc3ccccc3C)C23CCOC(C)(C)C3)cc1 (stereo not drawn),1.6,-2.5,34.2,6.1,2.1,70.5*
CCOC(=O)C1CC(c2ccc(Cl)cc2)=NNC1=O (stereo not drawn),4.6,2.4,13.6,-7.5,4.2,61.2*
O=S1(=O)N=C(Nc2nncs2)c2ccccc21,18.6,-42.7,12.5,15.7,6.8,97.4*
Cn1c(C2CCCCC2)nc2c1c(=O)[nH]c(=O)n2Cc1ccccc1,11.7,-6.2,64.7*,-13.2,8.4,29.5
COc1cccc2c1C(=O)c1ccc3ccccc3c1C2=O,-0.2,24.7,-13.3,13.6,7.2,86.8*
CCOCCCNC(=O)Cn1ncc2c3oc(C)cc3n(C(C)C)c2c1=O,nt,nt,-22.7,nt,nt,nt
Cc1ccc(C(=O)O)cc1NC(=S)NC(=O)c1ccc(-c2ccc(Cl)cc2)o1,-2.9,-63.5,89.0*,-4.6,7.3,3.3
CCc1nc2sc3c(c2c2nnc(SCC(=O)NCc4ccco4)n12)CCC(C)C3 (stereo not drawn),nt,nt,13.8,nt,8.2,nt
COc1ccccc1NC(=O)N(CCN1CCOCC1)Cc1cc2cc(C)ccc2[nH]c1=O,nt,nt,-3.2,nt,7.5,nt
O=S(=O)(c1ccc(Cl)cc1)N1CCN=C1SCc1cccc(Cl)c1,43.1,5.0,39.7,1.9,7.9,1.0
Cc1cccc2cc(CN(Cc3ccc(F)cc3)C(c3nnnn3C(C)(C)C)C(C)C)c(=O)[nH]c12 (stereo not drawn),nt,nt,-0.7,nt,10.2,nt
Cn1cccc1C(=O)NC(=O)COC(=O)c1ccc(S(C)(=O)=O)cc1,1.4,nt,nt,5.3,nt,nt
COc1ccc(NC(=O)c2ccco2)cc1NC(=O)COc1ccc(Cl)cc1,nt,nt,1.4,nt,11.2,nt
COc1ccccc1NC(=O)N(CCc1ccccc1)Cc1cc2cc(C)c(C)cc2[nH]c1=O,nt,nt,28.0,nt,7.7,nt
Cc1sc2nc(C3CC3)nc(SCC(=O)Nc3ccc(N(C)C)cc3)c2c1C,nt,nt,65.2*,nt,16.1,nt
COCCCN1C(=O)C(=O)/C(=C(\O)c2cc(C)ccc2C)C1c1ccc(OC)c(OC)c1 (stereo not drawn),nt,nt,-14.3,nt,10.7,nt
CCN(CC)S(=O)(=O)c1cccc(NC(=O)COC(=O)CCC(=O)c2cccs2)c1,-0.1,-3.8,-9.4,-3.0,6.2,73.2*
CCCCn1nc(CC(=O)N2CCn3c(nnc3C3CC3)C2)c2ccccc2c1=O,nt,nt,1.1,nt,7.5,nt
OCCn1nc2c3ccccc3nc-2n(-c2ccccc2)c1=S,15.5,-1.2,10.9,5.7,1.8,76.4*
CC(=O)NC1=C(N(C)C2CCS(=O)(=O)C2)C(=O)c2ccccc2C1=O (stereo not drawn),97.3*,-10.2,3.8,39.4*,6.5,-9.2
SMILES,PfGluPho inh,TbHK1 inh,EP2 mod,HKDC1 inh,EP2 antag,PHOSPHO1 inh
CN(C(=O)CCc1ccccc1)c1nc2c(s1)CCc1occc1-2,nt,nt,-36.8,nt,7.3,nt
Cc1cc(C2(c3ccc(O)c(C)c3)C(=O)Nc3ccccc32)ccc1O,58.5,-2.9,61.4*,4.0,6.4,-28.6
COc1cccc2c1C(=O)c1c(O)c3c(c(O)c1C2=O)C[C@@](O)(C(C)=O)C[C@@H]3O[C@H]1C[C@H](N)[C@H](O)[C@H](C)O1,-15.5,-9.6,0.4,16.4,nt,-3.8
O=C(Nc1ccc(Cl)c(C(F)(F)F)c1)NC1CC2CCCC(C1)N2Cc1ccccc1 (stereo not drawn),10.3,33.1,-122.6,0.2,50.8*,-14.5
Cc1ccc(-c2nnn(CC(=O)NC3CCCc4ccccc43)n2)cc1 (stereo not drawn),-27.3,9.7,-16.2,-6.0,8.2,62.3*
O=C(O)CCN1N=C(c2ccccc2)Cn2c(cc3sccc32)C1=O,nt,nt,-7.9,nt,8.3,nt
CC(=O)c1ccccn1,15.0,nt,nt,-6.7,nt,nt
COc1ccccc1-n1cnnc1SCC(=O)N1CCN(S(=O)(=O)c2ccccc2)CC1,3.9,-0.7,-1.8,1.9,12.0,87.8*
COC(=O)c1ccccc1S(=O)(=O)N1CCC(c2nc3ccccc3[nH]2)CC1,nt,nt,-30.3,nt,7.4,nt
O=C1NC(=S)S/C1=C/c1ccc(N2CCOCC2)o1,12.3,-14.6,22.1,-2.7,18.4,85.8*
COc1ccc(-n2c(C)c(C(=O)O)c3cc(OC)c4ccccc4c32)cc1,20.4,-6.7,69.7*,8.0,6.9,-20.6
Cc1cc(C(=O)CSc2nnc(N)s2)c(C)n1CCc1ccc(Cl)cc1,9.3,4.4,-49.5,4.8,16.5,73.7*
CN(C)c1ccc(N=Cc2cccn2C)cc1,77.4*,nt,nt,8.1,nt,32.0
O=C(Cn1ncc2c([nH]c3ccccc32)c1=O)Nc1cccnc1,17.3,nt,nt,-2.0,nt,18.1
CC1CCc2c(sc3ncn4c(SCC(=O)c5ccc(F)cc5)nnc4c23)C1 (stereo not drawn),nt,nt,12.7,nt,11.5,nt
Cc1ccc(-c2cc(C(=O)N3CCCC3c3nc4ccccc4[nH]3)n[nH]2)o1 (stereo not drawn),nt,nt,-29.8,nt,nt,nt
COC(=O)c1cccc(N2CCCC2=O)c1,-13.0,1.7,18.2,-5.4,4.6,-10.5
Cc1cc(Cl)ccc1-n1c(-c2cccnc2)n[nH]c1=S,35.8,-3.3,19.1,1.0,9.5,78.2*
COc1ccc(CC(=O)NNC(=S)Nc2ccccc2)cc1Br,4.2,14.0,-1.6,0.4,24.6,93.0*
COc1ccc2[nH]c(=O)c(CN(Cc3ccc(C)cc3)C(=O)Nc3ccccc3OC)cc2c1,nt,nt,60.9*,nt,7.5,nt
CCc1ccc2[nH]c(=O)c(CN(CC3CCCO3)C(=S)NC3CCCCC3)cc2c1 (stereo not drawn),nt,nt,81.5*,nt,9.7,nt
O=c1nc2s/c(=C\c3ccc(-c4ccccc4[N+](=O)[O-])o3)c(=O)n2nc1-c1ccccc1,22.9,-7.5,-6.8,16.6,5.9,74.2*
COc1c(C)cc(C(=O)C2CCCN(Cc3cccc4nccnc34)C2)cc1C (stereo not drawn),1.4,-9.2,-28.5,-13.7,6.2,35.4
COCCCNC(=S)N(Cc1cc2ccc(C)cc2[nH]c1=O)CC1CCCO1 (stereo not drawn),nt,nt,-12.9,nt,12.7,nt
CCc1ccc2c(c1)c1nc(C)sc1n2CC,3.2,1.7,44.1,-11.7,4.3,91.5*
O=C(NNC(=S)NC(=O)c1cccs1)c1ccc(O)cc1,-18.0,nt,nt,-9.5,nt,-21.0
O=C(NNC(=S)NC(=O)C12CC3CC(CC(C3)C1)C2)c1ccncc1,-20.8,-11.0,-10.5,-15.6,15.0,65.8*
O=C(O)c1sc(C(=O)O)c(-c2ccccc2)c1-c1ccccc1,7.5,nt,nt,nt,nt,nt
COc1ccc(C)cc1-n1c(C)cc(C=O)c1C,18.2,9.1,44.0,0.0,3.9,20.0
Nc1ccc(-c2ccc(Nc3cc(S(=O)(=O)O)c(N)c4c3C(=O)c3ccccc3C4=O)cc2)c(S(=O)(=O)O)c1,nt,nt,-3.5,nt,54.6*,nt
